Laboratory results reported in PubChem BioAssay.
Calls of active or inactive are those of the source.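 The calls were made as follows, unless noted: active = NADPH fluorescence slope more negative than the mean of all samples by about 3 SD, 99.7% confidence; inactive = the rest.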

Key:
[1] = inhibitors of TNFa-induced NFkB p65 translocation, primary screen, imaging, HUVEC, MLSMR starter and 10KST1 sets (AID 438;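 active = inhibition above 20% together with a positive visual image hit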;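 also: compound added about 3h40 before a 20 min TNFalpha stimulation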;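 as to inhibition: signal is the nuclear over cytoplasmic p65 intensity ratio per well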); settings: HUVEC TNFa-induced p65 nuclear translocation; cell count: measured here: nuclei count (cytotoxicity indicator), at 2.08 µM; inhibition: at 2 µM, stronger effect = higher value, 0% TNFa-plus-vehicle, 100% no-TNFa wells
[2] = endothelial E-selectin expression blockers – imaging, HUVEC, immunofluorescence, MLSMR starter and 10KST1 sets, primary screen (AID 487;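 active = visually confirmed hit in the image check and inhibition above 20%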;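 as to inhibition: signal is fraction of cell area covered by stained E-selectin grains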;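 as to nuclei count: 100% = median nuclei count of all wells on the same plate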); settings: HUVEC TNFalpha-induced E-selectin immunofluorescence imaging, at 2 µM; inhibition: stronger effect = higher value; nuclei count: measured here: cell number, toxicity
[3] = Primary imaging screen for DUSP6 inhibitors that restore phospho-Erk in transfected HeLa cells, chemical complementation (AID 609;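 active = compounds giving at least 50% inhibition in the cell-based MKP-3 phosphatase rescue imaging test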;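 as to inhibition: phospho-Erk level distribution per well compared with pooled transfected vehicle control wells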); settings: HeLa MKP-3 transfected, phospho-Erk imaging KS statistic, at 10 µM, cells stimulated with TPA for 15 min
[4] = biological target: Dual specificity protein phosphatase 6 (Homo sapiens) (UniProt Q16828); test: as above; settings: HeLa MKP-3 transfected, phospho-Erk imaging KS statistic; at 10 µM; stronger effect = higher value; cells stimulated with TPA for 15 min
[5] = biological target: Voltage-gated potassium channel subunit beta-2 (Rattus norvegicus) (UniProt P62483); test: inhibitors of rat Kvbeta2 reductase activity – biochemical, NADPH fluorescence, primary screen (AID 622;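 active = fluorescence slope higher than the sample average by over 3 SD, cut at about -0.22 in these data, passing the limit was not always enough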;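 also: slope of raw intensity against log time taken from 70 to 1610 s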); settings: recombinant KvBeta, 4-cyanobenzaldehyde reduction, at 10 µM, stronger effect = higher value
[6] = biological target: Voltage-gated potassium channel subunit beta-2 (Rattus norvegicus) (UniProt P62483); test: enhancers of rat Kvbeta2 NADPH turnover – biochemical, NADPH fluorescence, primary screen (AID 623); settings: Recombinant KvBeta, NADPH fluorescence decrease slope, 10 min; at 10 µM; stronger effect = lower value;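 also: fluorescence intensity change per second fitted from 20 to 320 s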
[7] = biological target: Alpha-2C adrenergic receptor (Homo sapiens) (UniProt P18825); test: compounds altering alpha2C-coupled GIRK flux – cell-based, HEK293 alpha2C/GIRK1/2, thallium flux, primary screen (AID 624;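 active = fluorescence slope after compound addition differing from the mean of all screened samples at 99.7% confidence, in either direction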;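 also: slope of fluorescence ratio to pre-addition baseline per second over 15 to 24 s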); settings: thallium flux BTC fluorescence, at 10 µM, actives lie on both sides
[8] = inhibitors of larval lipid processing in zebrafish, primary screen, whole organism, PED6 fluorescence, gall bladder and intestine (AID 686;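 active = a full or partial loss of lipid-probe fluorescence in the fish gall bladder, intestine or both, judged by eye; inactive = no fluorescence loss, or compound toxic to the fish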;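 also: larvae 5 to 7 days old with five fish per well; signal comes from phospholipase A2 cleavage of quenched PED6 carried via bile; overnight exposure to compound and PED6 before scoring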); settings: Zebrafish larvae PED6 lipid processing, fluorescence scoring; screened at 20 µM (by protocol)
Outline: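 Also added: quenched phospholipase substrate PED6, 100 nM final, ingested by larvae; System: zebrafish larvae, 5-7 d; Quantity: 5 larvae per well; Compound: 20 µM single dose; Schedule: overnight compound and PED6 incubation; Read-out: visual per-well fluorescence inhibition score; Measured by: By-eye fluorescence microscopy; Medium: E3.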

[9] = loss of swimming-algae plug formation – whole organism, Chlamydomonas reinhardtii, WT vs cilia-less mutant, absorbance, 96-well, primary screen (AID 463189;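 active = inhibition at or above 50% relative to wild type and mutant plate controls; inactive = inhibition below 50%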;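 also: 0% = wild type cc124 cells in DMSO and 100% = ciliumless bld1 mutant cells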); settings: Chlamydomonas reinhardtii gravitaxis, OD600 absorbance, 2 days; at 10 µM; stronger effect = higher value
[10] = measured here: cell density z-score
[11] = measured here: nuclear c-Myc green intensity z-score
[12] = measured here: nuclear pErk red intensity z-score, stronger effect = higher value

Voltage-gated potassium channel subunit beta-2 (Rattus norvegicus), sequence (P62483 whole entry, looked up): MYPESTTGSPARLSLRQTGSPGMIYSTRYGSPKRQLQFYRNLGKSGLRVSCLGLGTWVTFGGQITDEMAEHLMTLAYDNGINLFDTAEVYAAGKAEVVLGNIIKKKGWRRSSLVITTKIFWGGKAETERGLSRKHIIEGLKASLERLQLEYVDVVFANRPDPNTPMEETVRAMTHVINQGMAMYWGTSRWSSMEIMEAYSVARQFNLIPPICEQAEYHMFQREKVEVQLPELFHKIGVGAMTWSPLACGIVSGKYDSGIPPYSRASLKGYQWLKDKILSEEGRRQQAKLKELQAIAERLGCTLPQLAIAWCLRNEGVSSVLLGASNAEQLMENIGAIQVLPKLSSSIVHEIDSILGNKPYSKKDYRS
Dual specificity protein phosphatase 6 (Homo sapiens), sequence (Q16828 whole entry, looked up): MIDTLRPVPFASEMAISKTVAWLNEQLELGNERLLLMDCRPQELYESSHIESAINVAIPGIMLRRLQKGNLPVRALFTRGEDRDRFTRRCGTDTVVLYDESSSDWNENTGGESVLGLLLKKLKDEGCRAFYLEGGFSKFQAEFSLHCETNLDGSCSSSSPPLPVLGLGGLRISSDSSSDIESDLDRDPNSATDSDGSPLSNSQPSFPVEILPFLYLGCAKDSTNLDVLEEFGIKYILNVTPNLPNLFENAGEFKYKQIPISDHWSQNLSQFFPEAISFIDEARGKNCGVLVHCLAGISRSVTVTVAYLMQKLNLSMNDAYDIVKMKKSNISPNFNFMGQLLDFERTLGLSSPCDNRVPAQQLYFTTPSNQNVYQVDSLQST
Alpha-2C adrenergic receptor (Homo sapiens), sequence (P18825 whole entry, looked up): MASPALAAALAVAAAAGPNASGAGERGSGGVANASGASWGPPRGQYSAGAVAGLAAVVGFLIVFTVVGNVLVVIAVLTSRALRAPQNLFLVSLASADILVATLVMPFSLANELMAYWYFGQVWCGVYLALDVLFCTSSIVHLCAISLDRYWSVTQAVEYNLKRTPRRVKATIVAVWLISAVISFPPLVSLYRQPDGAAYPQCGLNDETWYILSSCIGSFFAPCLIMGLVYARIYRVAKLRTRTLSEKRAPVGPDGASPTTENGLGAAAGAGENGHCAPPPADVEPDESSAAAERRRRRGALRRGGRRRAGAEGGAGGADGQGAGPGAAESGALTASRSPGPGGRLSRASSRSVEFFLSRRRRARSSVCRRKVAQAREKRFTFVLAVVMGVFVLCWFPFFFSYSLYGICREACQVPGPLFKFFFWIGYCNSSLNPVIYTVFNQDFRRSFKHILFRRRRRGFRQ

Compound | cell count [1] | inhibition [1] | inhibition [2] | nuclei count [2] [%] | z-score [3, 10] | z-score [3, 11] | z-score [3, 12] | inhibition [4] | fluorescence slope [5] | NADPH fluorescence slope [6] | slope [7] | outcome [8] | inhibition [9]
C=CCSc1nc(C)c(CC=C)c(=O)[nH]1 | 482 | -4.7% (inactive) | -71.1% (inactive) | 87.6 | 0.711 | -0.59 | 0.352 | 11.9% (inactive) | -0.472 (inactive) | -1.2e-06 (inactive) | 0.00783 (inactive) | inactive | 31.6% (inactive)
Cc1cccc(OCC(=O)N2CCC(N3CCOCC3)CC2)c1 | 356 | -12.6% (inactive) | -156% (inactive) | 149 | 2.22 | -1.72 | 0.299 | 17% (inactive) | -0.406 (inactive) | -4.5e-05 (inactive) | 0.00455 (inactive) | inactive | 11.3% (inactive)
O=C(Nc1ncn[nH]1)c1c(Cl)ccc(Cl)c1Cl | 597 | -1.6% (inactive) | 20% (inactive) | 162 | -1.37 | 0.992 | 0.69 | -15% (inactive) | -0.362 (inactive) | -8.7e-06 (inactive) | 0.00528 (inactive) | inactive | 0.721% (inactive)
CCCSc1nc(C)c(CC(=O)OCC)c(=O)[nH]1 | 573 | -10.2% (inactive) | -162% (inactive) | 138 | -0.128 | -1.19 | 1.09 | 1.98% (inactive) | -0.508 (inactive) | -6e-05 (inactive) | 0.008 (inactive) | inactive | 6.42% (inactive)
CC1CCc2cc(F)cc3c(O)c(C(=O)NCc4ccco4)c(=O)n1c23 (stereo unspecified) | 531 | -4.5% (inactive) | -39.2% (inactive) | 138 | -0.138 | 1.87 | -4.17 | 5.26% (inactive) | -0.329 (inactive) | 4e-05 (inactive) | 0.00603 (inactive) | inactive | 6.44% (inactive)
CCN(CC)CCNc1nc2c(c(=O)[nH]c(=O)n2C)n1CCOc1ccccc1 | 501 | -1.2% (inactive) | -206% (inactive) | 135 | 0.0299 | -1.12 | -0.109 | 12.3% (inactive) | -0.534 (inactive) | -4.4e-05 (inactive) | 0.00521 (inactive) | inactive | 0.39% (inactive)
c1coc(CNc2ncnc3ccccc23)c1 | 553 | -2.6% (inactive) | 2.7% (inactive) | 155 | 0.847 | -1.11 | 1.51 | 14% (inactive) | -0.479 (inactive) | -0.000192 (inactive) | 0.00559 (inactive) | inactive; toxic | 12.9% (inactive)
Cc1ccc(SCc2nnc(N)s2)cc1 | 580 | -16.4% (inactive) | 29.9% (inactive) | 161 | -0.876 | -0.003 | 0.564 | -15% (inactive) | -0.396 (inactive) | -5.4e-05 (inactive) | 0.00821 (inactive) | inactive | 7.17% (inactive)
CCCC1C2C(=O)N(c3ccccc3OC)C(=O)C2ON1c1ccccc1 (stereo unspecified) | 329 | -20.4% (inactive) | -107% (inactive) | 93.8 | 1.11 | 1.02 | 0.149 | 11.3% (inactive) | -0.536 (inactive) | -2.6e-05 (inactive) | 0.00508 (inactive) | inactive | 32.4% (inactive)
Cc1csc2nc(CSc3nc4ccccc4o3)cn12 | 402 | -8.4% (inactive) | -53.8% (inactive) | 108 | 0.0403 | 1.14 | -0.0493 | 3.56% (inactive) | -0.545 (inactive) | -5.7e-05 (inactive) | 0.00434 (inactive) | inactive | 5.29% (inactive)
Cc1nnc(C)n1/N=C/c1cc(Br)cc(Br)c1O | 354 | 3.7% (inactive) | -46.9% (inactive) | 156 | 0.57 | 0.148 | -0.137 | 1.6e-07% (inactive) | -0.368 (inactive) | -0.000109 (inactive) | 0.00748 (inactive) | inactive | 4.5% (inactive)
C1CCCN(CCCCN2CCCCCC2)CC1 | 575 | -1.5% (inactive) | -211% (inactive) | 129 | -2.5 | 1.44 | -0.0614 | -5.89% (inactive) | -0.456 (inactive) | -0.000347 (inactive) | 0.00726 (inactive) | inactive | -11.5% (inactive)
COc1cccc(OC)c1OCC(C)CNCC1CCCO1 (stereo unspecified) | 524 | -5.6% (inactive) | -156% (inactive) | 123 | -1 | 1.14 | 1.28 | 9.39% (inactive) | -0.524 (inactive) | -5e-05 (inactive) | 0.00511 (inactive) | inactive | 11.3% (inactive)
COC(=O)CC1=C(C(=O)OC)C(c2ccncc2)C(C#N)=C(N)O1 (stereo unspecified) | 492 | -3.8% (inactive) | -58.7% (inactive) | 157 | 1.74 | -0.108 | -0.84 | 16.8% (inactive) | -0.366 (inactive) | 1e-05 (inactive) | 0.00477 (inactive) | inactive | 24.5% (inactive)
CC1(C)Nc2ccc(O)cc2-c2c1ssc2=S | 403 | -28.2% (inactive) | -198% (inactive) | 193 | -0.436 | -0.817 | -1.32 | -0.624% (inactive) | -0.316 (inactive) | 3.7e-06 (inactive) | 0.00209 (inactive) | inactive | -1.08% (inactive)
O=C(NCc1ccco1)c1cnn2c1NC(c1ccccc1)CC2C(F)(F)F (stereo unspecified) | 479 | -5.5% (inactive) | -25.8% (inactive) | 107 | -0.862 | 0.861 | -0.0535 | -2.07% (inactive) | -0.53 (inactive) | -4e-05 (inactive) | 0.0056 (inactive) | inactive | -7.85% (inactive)
O=S(=O)(c1ccccc1)N1CCC(N2CCN(c3ccccc3)CC2)CC1 | 454 | -26.3% (inactive) | -98.2% (inactive) | 140 | -1.37 | -0.201 | -1.07 | -3.95% (inactive) | -0.326 (inactive) | 1.7e-05 (inactive) | 0.006 (inactive) | inactive | 1.95% (inactive)
CN1CCN(CC(=O)Nc2nc(-c3ccccc3)cs2)CC1 | 667 | -3.3% (inactive) | -41.9% (inactive) | 149 | -1.89 | 1.19 | 0.906 | 0.671% (inactive) | -0.462 (inactive) | -0.000262 (inactive) | 0.0053 (inactive) | inactive | 8.3% (inactive)
COC(=O)c1sc(NC(C)=O)c(C(=O)OC)c1C | 633 | -13.3% (inactive) | 4.8% (inactive) | 154 | 1.36 | -0.117 | -1.37 | 6.04% (inactive) | -0.516 (inactive) | -9.3e-05 (inactive) | 0.00594 (inactive) | inactive | -1.51% (inactive)
CCOC(=O)c1cc2cc(OC)ccc2[nH]1 | 596 | -5.3% (inactive) | -44.6% (inactive) | 87.4 | -0.384 | 1.83 | 0.163 | 5.57% (inactive) | -0.497 (inactive) | -9.6e-05 (inactive) | 0.00467 (inactive) | inactive | 26.5% (inactive)
CCCCCSc1nc(O)cc(=O)[nH]1 | 366 | -1.9% (inactive) | -61.7% (inactive) | 116 | -1.75 | 1.21 | 0.475 | -0.624% (inactive) | -0.395 (inactive) | 1.3e-05 (inactive) | 0.00579 (inactive) | inactive | -10.7% (inactive)
COc1cccc(-c2nc(N3CCN(Cc4ccccc4)CC3)c3ccccc3n2)c1O | 578 | -4.5% (inactive) | 7% (inactive) | 126 | -0.018 | 0.0703 | 0.663 | 3.5% (inactive) | -0.272 (inactive) | 8.6e-06 (inactive) | 0.0051 (inactive) | inactive | 8.35% (inactive)
O=C1C=C(O)CC(c2cccs2)C1 (stereo unspecified) | 590 | 1.5% (inactive) | -11.9% (inactive) | 126 | -0.072 | -0.344 | -0.148 | -1.12% (inactive) | -0.536 (inactive) | -5.7e-05 (inactive) | 0.00523 (inactive) | inactive | -9.61% (inactive)
COc1cccc(NC(=O)CSC2=C(C#N)C(c3ccco3)C3=C(CCCC3=O)N2)c1 (stereo unspecified) | 474 | -0.1% (inactive) | -19.9% (inactive) | 101 | 0.0221 | -0.732 | 2.07 | -3.98% (inactive) | -0.506 (inactive) | -6.2e-05 (inactive) | 0.00557 (inactive) | inactive | 2.98% (inactive)
CC1(C)CC(=O)C(C=NCCN2CCN(C(=O)C34CC5CC(CC(C5)C3)C4)CC2)=C(O)C1 | 573 | -4.4% (inactive) | -174% (inactive) | 144 | -0.458 | 0.612 | -0.352 | 3.97% (inactive) | -0.493 (inactive) | -5.1e-05 (inactive) | 0.00469 (inactive) | inactive | 4.48% (inactive)
O=C(c1coc(=O)c(Br)c1)N1CCCc2ccccc21 | 384 | -0.8% (inactive) | -39.7% (inactive) | 134 | -0.336 | -1.15 | 0.12 | 3.42% (inactive) | -0.437 (inactive) | -8e-05 (inactive) | 0.00466 (inactive) | inactive | 36.5% (inactive)
Cc1ccccc1C(=O)c1ccc2c(c1)n(C)c(=O)n2C | 547 | -22.1% (inactive) | -296% (inactive) | 200 | 1.43 | -1.34 | 1.32 | 5.65% (inactive) | -0.512 (inactive) | -5.8e-05 (inactive) | 0.00384 (inactive) | inactive | 0.416% (inactive)
